Results on seven molecules are retold here after paper PMC8332596 (Clinical Pharmacokinetics, 2021).

Data set [1] is classed as in vivo, human. The note with it: single 5 mg SC; for tmax median of differences (90% CI): Hodges–Lehmann; for tmax: median (range). The method, boiled down: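 Single SC 5 mg dose given on day 1. Plasma was drawn predose and at 8, 12, 24, 48, 72, 96, 168, 336 and 648 h, then stored at about −70 °C. Drug was immunoprecipitated and quantified by LC–high-resolution MS (HESI, positive ion) over 2.00–500.00 ng/mL. Noncompartmental analysis used actual times, trapezoidal AUClast and log-linear λz. Log AUC/Cmax ratios versus control came from ANOVA with 90% CI; tmax by Hodges–Lehmann.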

A short description of data set [2]: Safety and tolerability after a single subcutaneous dose of tirzepatide 5 mg. In kind it is in vivo, human. The note with it: single 5 mg SC. The gist of the method:
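Open-label phase I single-dose study in adults aged 18–85 y with BMI 19.0–40.0 kg/m2, grouped by MDRD eGFR. ESRD subjects were dialysed on high-flux polysulfone membranes. AEs were recorded at screening and on days 1, 2, 3, 4, 5, 8, 15 and ≥28. Glucose was checked predose, at 12–336 h and on day ≥28, with hypoglycaemia defined per ADA guidance. ISRs were assessed to 48 h. Labs (incl. amylase/lipase), vitals and ECGs were taken at set visits.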

Data set [3] is described as follows: Immunogenicity: antidrug antibodies in serum. The format is in vivo, human. The note with it: single 5 mg SC, maximum of 30 days of ADA monitoring postdose.
For data set [4] the following is noted: dose range 0.5 to 15 mg, single-dose levels and steady state; cited from earlier work.
The conditions of data set [5]: cited from earlier work.
The conditions of data set [6]: once-weekly dulaglutide 1.5 mg; patients with T2D; cited from earlier work.
[7] abbreviates: moderate renal impairment, N = 8.
Setting [8] is: mild-to-moderate renal impairment.

Where two headings read alike, the source gives them in different places.

`CC[C@H](C)[C@H](NC(=O)[C@H](CC(C)C)NC(=O)[C@H](Cc1c[nH]c2ccccc12)NC(=O)[C@H](CCC(N)=O)NC(=O)[C@@H](NC(=O)[C@H](Cc1ccccc1)NC(=O)[C@H](C)NC(=O)[C@H](CCCCNC(=O)COCCOCCNC(=O)COCCOCCNC(=O)CC[C@H](NC(=O)CCCCCCCCCCCCCCCCCCC(=O)O)C(=O)O)NC(=O)[C@H](CCC(N)=O)NC(=O)[C@H](C)NC(=O)[C@@H](NC(=O)[C@H](CCCCN)NC(=O)[C@H](CC(=O)O)NC(=O)[C@H](CC(C)C)NC(=O)C(C)(C)NC(=O)[C@@H](NC(=O)[C@H](CO)NC(=O)[C@H](Cc1ccc(O)cc1)NC(=O)[C@H](CC(=O)O)NC(=O)[C@H](CO)NC(=O)[C@@H](NC(=O)[C@H](Cc1ccccc1)NC(=O)[C@@H](NC(=O)CNC(=O)[C@H](CCC(=O)O)NC(=O)C(C)(C)NC(=O)[C@@H](N)Cc1ccc(O)cc1)[C@@H](C)O)[C@@H](C)O)[C@@H](C)CC)[C@@H](C)CC)C(C)C)C(=O)N[C@@H](C)C(=O)NCC(=O)NCC(=O)N1CCC[C@H]1C(=O)N[C@@H](CO)C(=O)N[C@@H](CO)C(=O)NCC(=O)N[C@@H](C)C(=O)N1CCC[C@H]1C(=O)N1CCC[C@H]1C(=O)N1CCC[C@H]1C(=O)N[C@@H](CO)C(N)=O` [tirzepatide] had a half-life in data set [1] (human, plasma, sc, 5 mg, t½, ESRD, n = 8, geometric mean (range)) of 151 h. Also, in data set [1] (ESRD vs normal renal function), the “tmax median of differences (90% CI)” value was found to be 0.00 h. For the same molecule, the tmax in data set [1] (ESRD, n = 8) is given as 48.00 (24.00–96.00) h. Also, in data set [1] (linear regression, eGFR as continuous variable), the “relationship between exposure (Cmax, AUClast, AUC∞) and MDRD eGFR” value is on record as “did not show a relationship”. In addition, the “higher AUClast versus control” value in data set [1] (mild renal impairment group classified by CLCR (Cockcroft–Gault)) worked out at 23%. For the same molecule, the “tmax median of differences (90% CI)” value in data set [1] (mild renal impairment vs normal renal function) is reported as 0.00 h. Also, the t½ in data set [1] (mild renal impairment, n = 8, geometric mean (range)) is listed as 121 (94.6–138) h. Besides, the tmax in data set [1] (mild renal impairment, n = 8) is on record as 48.00 (12.00–96.00) h. Moreover, the “increase in AUCs versus normal renal function” value in data set [1] (moderate renal impairment group) is 25–29%. In addition, the “geometric mean AUClast higher than control group” value in data set [1] (moderate renal impairment vs control, 90% CI 1.04–1.52) is 25%. Also, in data set [1] (moderate renal impairment vs control, 90% CI 1.07–1.56), the “geometric mean AUC∞ higher than control group” value was found to be 29%. Moreover, the “number of subjects with AEs related to tirzepatide” value (shortened to “number of subjects with AEs related”) in data set [2] (ESRD group (37.5%)) was found to be 3. Also, in data set [2] (ESRD, N = 8), the Abdominal distention is listed as 0 (0.0) n (%), the Back pain is listed as 0 (0.0) n (%), the Deaths is reported as 0 (0.0) n (%) and the Diarrhea is given as 0 (0.0) n (%). Further, in data set [2] (ESRD, N = 8), the Headache was 0 (0.0) n (%), the Nausea is 1 (12.5) n (%), the “Serious AEs” value is given as 0 (0.0) n (%) and the “Treatment-emergent AEs” value was 3 (37.5) n (%). Also, the Vomiting in data set [2] (ESRD, N = 8) is listed as 2 (25.0) n (%). In data set [2] (all groups), the “alterations in laboratory, vital signs values, ECGs, or blood glucose monitoring” value is reported as “no clinically significant alterations” and the severe hypoglycemic events result was “no severe hypoglycemic events”. The “discontinuations due to AEs, serious AEs, deaths” value in data set [2] (all groups, 45 subjects) is on record as “No discontinuations due to AEs, serious AEs, or deaths”. Also, the tolerability entry in data set [2] (all treatment groups) was “well-tolerated”. In addition, the “injection-site reactions (ISRs)” value in data set [2] (assessed predose and 0, 6, 12, 24, 48 h postdose) is listed as “No ISRs were reported”. Besides, the “number of subjects with AEs related” value in data set [2] (control group (7.1%)) stood at 1. For the same molecule, the “number of subjects with AEs related” value in data set [2] (mild renal impairment group (37.5%)) is on record as 3. Also, in data set [2] (mild renal impairment, N = 8), the Abdominal distention was 0 (0.0) n (%), the Back pain is listed as 1 (12.5) n (%), the Deaths is on record as 0 (0.0) n (%) and the Diarrhea is reported as 1 (12.5) n (%). Also, in data set [2] (mild renal impairment, N = 8), the Headache was 0 (0.0) n (%), the Nausea is recorded as 1 (12.5) n (%), the “Serious AEs” value is given as 0 (0.0) n (%) and the “Treatment-emergent AEs” value is 3 (37.5) n (%). In data set [2] (mild renal impairment, N = 8), the Vomiting is recorded as 0 (0.0) n (%). In addition, in data set [2] (moderate renal impairment group (37.5%)), the “number of subjects with AEs related” value was 3. Besides, in data set [2] (setting [7]), the Abdominal distention is 1 (12.5) n (%), the Back pain is reported as 1 (12.5) n (%), the Deaths is listed as 0 (0.0) n (%) and the Diarrhea is 1 (12.5) n (%). In data set [2] (setting [7]), the Headache is recorded as 0 (0.0) n (%), the Nausea was 0 (0.0) n (%), the “Serious AEs” value is reported as 0 (0.0) n (%) and the “Treatment-emergent AEs” value was 3 (37.5) n (%). Further, in data set [2] (setting [7]), the Vomiting was 0 (0.0) n (%). Besides, in data set [2] (normal renal function, N = 14), the Abdominal distention was 0 (0.0) n (%), the Back pain was 0 (0.0) n (%), the Deaths was 0 (0.0) n (%) and the Diarrhea was 0 (0.0) n (%). Further, in data set [2] (normal renal function, N = 14), the Headache is 1 (7.1) n (%), the Nausea is listed as 0 (0.0) n (%), the “Serious AEs” value was 0 (0.0) n (%) and the “Treatment-emergent AEs” value is 1 (7.1) n (%). In addition, the Vomiting in data set [2] (normal renal function, N = 14) is reported as 0 (0.0) n (%). Moreover, the “treatment-related AEs” value in data set [2] (severe renal impairment group) was “No treatment-related AEs were reported”. In data set [2] (severe renal impairment, N = 7), the Abdominal distention is 0 (0.0) n (%), the Back pain is 0 (0.0) n (%), the Deaths was 0 (0.0) n (%) and the Diarrhea is on record as 0 (0.0) n (%). For the same molecule, in data set [2] (severe renal impairment, N = 7), the Headache is on record as 0 (0.0) n (%), the Nausea is recorded as 0 (0.0) n (%), the “Serious AEs” value was 0 (0.0) n (%) and the “Treatment-emergent AEs” value is 0 (0.0) n (%). The Vomiting in data set [2] (severe renal impairment, N = 7) is recorded as 0 (0.0) n (%). Moreover, in data set [3], the “treatment-emergent antidrug antibodies (ADAs)” value was “No treatment-emergent ADAs were detected”. Besides, the “dose dependence of PK” value in data set [4] was “linear and dose-proportional”.

As to albiglutide, the “PK versus subjects with normal renal function” value in data set [5] (setting [8]) is “not significantly altered”.

As for dulaglutide, in data set [6], the HbA1c reduction is given as at most 1.1% and the body weight reduction was at most 2.7 kg. In addition, in data set [5], the “influence of the extent of renal impairment on PK” value is reported as “not influenced”.

For the molecule exenatide, the “PK changes versus subjects with normal renal function” value in data set [5] (subcutaneous, mild-to-moderate renal impairment) is “clinically acceptable”.

On to liraglutide, for which the “PK versus subjects with normal renal function” value in data set [5] (setting [8]) was “not significantly altered”.

Regarding lixisenatide, the “differences in PK versus subjects with normal renal function” value in data set [5] (setting [8]) is listed as “no significant differences”. Moreover, the drug exposure result in data set [5] (severe renal impairment) is given as “may be increased”.

As to semaglutide, the “impact of renal impairment on plasma PK” value in data set [5] (oral) is “lack of impact”.

Usually half-life stands for the time needed for the level to fall by half in the phase considered. Low readings indicate rapid decline, high ones slow decline.
